Each structure is given as a SMILES string.

The test system of one test is A549. The test is described as follows: Antiproliferative activity against human A549 cells after 72 hrs by MTT assay. The format is functional, cell-based. As to conditions: A549, 72 h. Put shortly: (§1)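 MTT assay. Log-phase cells were seeded at 3×10^3 cells/well and left overnight, then exposed to serial dilutions of compound (DMSO solutions) for 72 h in RPMI 1640 with 10% heat-inactivated FBS at 37 °C, 5% CO2. MTT (5 mg/mL, 20 µL) was added for 4 h at 37 °C and the formazan dissolved in DMSO. A490 was read. % inhibition = (1 − sample OD/control OD)×100; IC50 is the 50% growth-inhibition concentration. Triplicates, n = 3 independent experiments.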
For orientation: Tetrazolium assays rely on reduction of a dye to a coloured formazan, in cell work by metabolically active cells.

For a further test, the system named is MDCK. The experiment in a line: Antiproliferative activity against MDCK cells after 72 hrs by MTT assay. Conditions: Canis lupus familiaris. It counts as cell-based. Put shortly:
as §1

The subject of the next test is BGC-823. The test is described as follows: Antiproliferative activity against human BGC823 cells after 72 hrs by MTT assay. It counts as functional, cell-based. As to conditions: BGC-823, 72 h. In outline:
as §1

In another test the test system is HT-29. The experiment in a line: Antiproliferative activity against human HT-29 cells after 72 hrs by MTT assay. Conditions: HT-29, 72 h. The format is functional, cell-based. Put shortly: as §1
For test [1], the system named is HeLa. The test is described as follows: Antiproliferative activity against human HeLa cells after 72 hrs by MTT assay. It counts as functional, cell-based. In outline: as §1
For test [2], the system named is HeLa. The experiment in a line: Therapeutic index, ratio of IC50 for MDCK cells to IC50 for human HeLa cells. Put shortly: (§2)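 Ratios were calculated from MTT IC50 values (72 h exposure, A490 read-out, n = 3). Potency index = cisplatin IC50 / compound IC50. Therapeutic index = MDCK IC50 / tumour-line IC50.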
Test [3] in a line: Therapeutic index, ratio of IC50 for MDCK cells to IC50 for human HepG2 cells. Put shortly: as §2
Test [4] is described as follows: Therapeutic index, ratio of IC50 for MDCK cells to IC50 for human HT-29 cells. Put shortly:
as §2

The nature of test [5]: Therapeutic index, ratio of IC50 for MDCK cells to IC50 for human A549 cells. Put shortly: as §2
Test [6] in a line: Therapeutic index, ratio of IC50 for MDCK cells to IC50 for human BGC823 cells. In outline:
as §2

The test system of a further test is HepG2. The experiment in a line: Antiproliferative activity against human HepG2 cells after 72 hrs by MTT assay. Conditions: HepG2, 72 h. It counts as functional, cell-based. Put shortly:
as §1

For orientation: IC50 means the point on the concentration scale where inhibition reaches its midpoint. A low value points to inhibition by little substance. `C=C(C)[C@@H]1CC[C@]2(C(=O)OCc3nc(C)c(C)nc3C)CC[C@]3(C)[C@H](CC[C@@H]4[C@@]5(C)CC[C@H](OC(=O)[C@H](C)NC(=O)[C@@H]6CCCN6)C(C)(C)[C@@H]5CC[C@]43C)[C@@H]12`: the IC50 in the test on A549 was 4.08 µM; with MDCK, greater than 40 µM; in the test on BGC-823 it was 2520 nM; with HT-29 it was 3.56 µM; in the test with HeLa [1], 2.33 µM; in the test on HepG2 it was 3390 nM. The “Ratio IC50” value (with HeLa [2]; in test [3]; in test [4]; in test [5]; in test [6]) was greater than 10 each time.

Consider `C=C(C)[C@@H]1CC[C@]2(C(=O)OCc3nc(C)c(C)nc3C)CC[C@]3(C)[C@H](CC[C@@H]4[C@@]5(C)CC[C@H](OC(=O)[C@H](C)NC(=O)CN)C(C)(C)[C@@H]5CC[C@]43C)[C@@H]12`, for which the IC50 with A549 is 2.45 µM; with MDCK, greater than 40 µM; with BGC-823, 1490 nM; in the test with HT-29, 4.38 µM; in the test with HeLa [1] it was 5.57 µM; with HepG2 it was 2170 nM. For the same compound, the “Ratio IC50” value (with HeLa [2]; in test [3]; in test [4]; in test [5]; in test [6]) was greater than 10 in each case.

In the case of `C=C(C)[C@@H]1CC[C@]2(C(=O)OCc3nc(C)c(C)nc3C)CC[C@]3(C)[C@H](CC[C@@H]4[C@@]5(C)CC[C@H](OC(=O)[C@@H](N)CCCCN)C(C)(C)[C@@H]5CC[C@]43C)[C@@H]12`, the IC50 with A549 was 1.26 µM; in the test with MDCK, greater than 40 µM; in the test on BGC-823 it was 2160 nM; in the test with HT-29 it was 2.64 µM; in the test with HeLa [1], 2.62 µM; with HepG2 it was 2390 nM. In addition, the “Ratio IC50” value (in the test on HeLa [2]; in test [3]; in test [4]; in [5]; in [6]) was greater than 10 throughout.

On to `C=C(C)[C@@H]1CC[C@]2(C(=O)OCc3nc(C)c(C)nc3C)CC[C@]3(C)[C@H](CC[C@@H]4[C@@]5(C)CC[C@H](OC(=O)CNC(=O)[C@H](C)N)C(C)(C)[C@@H]5CC[C@]43C)[C@@H]12`, for which the IC50 in the test with A549 was 3.25 µM; in the test on MDCK, 16.2 µM; in the test on BGC-823, 4990 nM; in the test with HT-29 it was 3.67 µM; with HeLa [1] it was 3.19 µM; with HepG2 it was 2270 nM.

Regarding `C=C(C)[C@@H]1CC[C@]2(C(=O)OCc3nc(C)c(C)nc3C)CC[C@]3(C)[C@H](CC[C@@H]4[C@@]5(C)CC[C@H](OC(=O)CN(C)C(=O)[C@@H]6CCCN6)C(C)(C)[C@@H]5CC[C@]43C)[C@@H]12`, the IC50 in the test on A549 came to 3.91 µM; with MDCK, 11.3 µM; in the test with BGC-823, 1830 nM; in the test on HT-29 it was 5.98 µM; in the test on HeLa [1], 3.02 µM; with HepG2, 3750 nM.

Regarding `C=C(C)[C@@H]1CC[C@]2(C(=O)OCc3nc(C)c(C)nc3C)CC[C@]3(C)[C@H](CC[C@@H]4[C@@]5(C)CC[C@H](OC(=O)[C@H](C)N)C(C)(C)[C@@H]5CC[C@]43C)[C@@H]12`, the IC50 in the test with A549 was 6.33 µM; in the test on MDCK, greater than 40 µM; in the test on BGC-823 it was 6160 nM; in the test on HT-29, 7.74 µM; with HeLa [1], 6.62 µM; in the test with HepG2, greater than 20000 nM.

Source of the values: ChEMBL document CHEMBL4049390, “Combination of amino acid/dipeptide with ligustrazine-betulinic acid as antitumor agents” (Eur J Med Chem, 2017).
